OX1R antag-1: antagonists of human orexin 1 receptor (OX1R). O43613. OX1R-expressing cells, FRET antagonist read-out. inhibition, % at 6.6 µM. 1.8% of 330,000 active; in the data active = inhibition mostly above about 38%, no sharp cut-off; inactive = mostly below about 40%;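 also: 0% = agonist challenge alone and 100% = reference antagonist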
OX1R antag-2: human HCRTR1 antagonism. O43613. CHO/OX1R cells, Fluo-8 calcium fluorescence, orexin A. inhibition, % at 5 µM. 0.43% of 330,000 active;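 active = inhibition above its plate's threshold, mean inhibition of all tested compounds on the plate plus 3 SD, cut at about 37% in these data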;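 also: 0% = orexin A challenge wells and 100% = SB-334867-A antagonist wells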
GPR7 antagonist: human neuropeptides B/W receptor 1 antagonism; GPR7-expressing cells, fluorescence antagonist assay; P48145; 1.1% of 290,000 active; inhibition, % at 4.4 µM; in the data active = inhibition above about 16%, passing the limit was not always enough;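 also: cells stimulated with the agonist NPW; 0% = agonist with vehicle and 100% = vehicle without agonist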
Target sequence (P48145 whole entry, looked up): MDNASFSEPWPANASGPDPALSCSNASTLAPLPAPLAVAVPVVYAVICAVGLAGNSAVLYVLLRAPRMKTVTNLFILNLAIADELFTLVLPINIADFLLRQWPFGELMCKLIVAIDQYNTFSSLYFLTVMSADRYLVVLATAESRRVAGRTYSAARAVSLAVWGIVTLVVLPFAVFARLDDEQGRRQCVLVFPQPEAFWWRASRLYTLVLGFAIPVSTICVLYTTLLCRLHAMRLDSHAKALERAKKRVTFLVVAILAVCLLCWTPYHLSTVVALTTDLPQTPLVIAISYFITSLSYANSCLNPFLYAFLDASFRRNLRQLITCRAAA
CHO parental Ca: signal in parental CHO cells, OX1R antagonist counter-screen; parental CHO-K1, ATP-induced calcium, Fluo-8 fluorescence; inhibition, % at 5.6 µM; 0.63% of 330,000 active;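 active = inhibition above that plate's mean sample inhibition plus 3 SD, cut at about 26% in these data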;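 also: 0% = ATP-challenged DMSO wells and 100% = DMSO wells without ATP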
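Assay system – parental CHO cells · Reagent – ATP stimulus · Detection – intracellular calcium via Fluo-8 no-wash fluorescent dye · Evaluation – percent inhibition of ATP-evoked calcium rise, normalized to controls · Controls – ATP wells versus no-ATP DMSO wells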
GalR3 antagonist: antagonists of human GalR3; O60755; HEK293 GalR3-CNG cAMP membrane potential fluorescence; galR3 body fused to GalR1 C-terminus; inhibition, % at 3 µM; 0.44% of 360,000 active; AID 651719;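 active = inhibition above the screen-wide average plus 3 SD, cut at about 13% in these data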;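 also: forskolin and galanin both at EC90 stimulate the cells; cAMP rise reported by CNG channel membrane potential dye signal; 0% = forskolin plus galanin with DMSO and 100% = forskolin alone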
GPR7 antag cf: confirmation of human GPR7 antagonists | AID 1952 | 52% of 2,400 active | inhibition, % at 4.4 µM | shares compounds with GPR7 antagonist | GPR7-expressing cells, calcium fluorescence antagonist mode; in the data active = inhibition above about 24%;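 also: stimulated with the GPR7 agonist NPW; 0% = agonist plus vehicle and 100% = vehicle alone without agonist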
MCHR1 antagonist: counter-screen for GPR7 antagonists: antagonists of human MCHR1; 62% of 2,400 active; inhibition, % at 4.4 µM; shares compounds with GPR7 antagonist; MCHR1-expressing cells, fluorescence antagonist assay; in the data active = inhibition above about 22%;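 also: 0% = vehicle with agonist and 100% = vehicle without agonist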
The depositor's hits bear a star; · = no result shown; ! = a repeat was not active. Rows were chosen to be rich in hits. Some 3.1% of all compounds tested hit in one or more screens of this group.

SMILES | OX1R antag-1 | OX1R antag-2 | GPR7 antagonist | CHO parental Ca | GalR3 antagonist | GPR7 antag cf | MCHR1 antagonist
O=S1(=O)N[C@@H](Cc2ccccc2)COc2cccc(N3CCCCC3)c21 | · | · | · | · | -4.7 | · | ·
COc1ccccc1C1CC(c2ccc(Cl)cc2)Nc2ncnn21 (stereo not drawn) | 40.6 | -25.6 | · | 5.6 | -5.5 | · | 15.2
COc1ccc(-c2nc3c(C)cc(Br)cn3c2Cc2ccccc2C(F)(F)F)cc1OC | · | · | · | · | -4.7 | · | ·
COC(=O)C1=C(C)N(C)C(=NCc2cccc(C(F)(F)F)c2)NC1c1ccccc1 (stereo not drawn) | · | · | · | · | -7.8 | · | ·
O=C(CCC(=O)c1ccc(Br)cc1)Nc1cccc(C(F)(F)F)c1 | 14.4 | -22.5 | -0.6 | -9.0 | -4.3 | · | ·
CSc1ccc(Cn2nnc(C(=O)NCc3ccccc3)c2N)cc1 | 1.7 | 25.1 | 36.7* | 4.8 | 2.9 | 56.9* | 52.3*
CCCCNC(=NCc1cccc(C(F)(F)F)c1)Nc1ccccc1 | 15.4 | -23.4 | 43.9* | -23.3 | -11.8 | 49.2* | 31.1*
Cc1cc([N+](=O)[O-])nn1CC(=O)NC(C)c1ccccc1 (stereo not drawn) | 12.1 | -6.8 | -6.6 | -15.7 | -9.4 | · | ·
COc1ccc(C)cc1N(C(=O)c1ccco1)C(C(=O)NC1CCCC1)c1cc(OC)c(OC)c(OC)c1 (stereo not drawn) | 28.8 | -18.2 | 42.9* | -13.5 | -7.8 | 38.1* | 23.6*
COC(=O)C1=C(C)N(Cc2ccccc2)C(=NCC(C)C)N[C@H]1c1ccccc1 | 20.6 | -6.2 | 47.2* | -3.4 | · | 49.9* | 40.5*
O=[N+]([O-])c1ccc(N2CCSCC2)cc1 | 28.2 | -1.8 | 29.5* | -11.7 | -2.5 | 4.6 | 6.3
CC1CCC(C(C)C)C(OC(=O)Cn2c(-c3ccccc3)[n+](C)c3ccccc32)C1 (stereo not drawn) | 6.6 | 25.2 | 86.3* | 41.9*! | 0.8 | 91.8* | 82.6*
COC(=O)c1cccc(CC2(C)C(=O)Nc3cc(-c4ccccc4Cl)ccc32)c1 (stereo not drawn) | · | · | · | · | 9.7 | · | ·
O=S(=O)(Cc1ccccc1)NCc1cccnc1 | 12.2 | -12.4 | -18.5 | 4.3 | 2.6 | · | ·
Cc1ccc(Cc2nc(-c3ccncc3)no2)cc1 | 11.0 | -17.8 | 23.5* | -7.5 | -0.7 | 12.1 | 28.3*
COc1cccc(C2=NOC(C(=O)NC(C)C)C2)c1 (stereo not drawn) | 10.8 | -16.9 | 26.5* | -7.2 | -4.3 | 1.2 | 3.0
O=[N+]([O-])c1nn(-c2ccc3c(c2)OCCO3)n(O)c1=Nc1ccc(Cl)cc1 | 7.6 | -27.5 | 27.6* | -7.5 | -8.4 | 34.2* | 21.2
CC[n+]1c(/C=C/N(C)c2ccccc2)n(-c2ccccc2)c2ccc(-c3nc4ccccc4s3)cc21 | 41.6* | 79.4* | 84.5* | 68.6* | · | 94.6* | 88.5*
CC(C)(C)OC(=O)N1CCC[C@@H]1C(=O)N1CCC[C@@H]1C(=O)NCc1ccccc1 | · | · | · | · | -6.5 | · | ·
CC1=C(C(=O)N2CCOCC2)CC(CC(=O)NCCc2ccccn2)C(=O)N1CCCN1CCCC1=O (stereo not drawn) | · | · | · | · | -4.4 | · | ·
O=C(Cn1nc([N+](=O)[O-])nc1Br)NC(c1ccccc1)c1ccccc1 | 21.5 | -26.1 | 34.3* | -14.5 | -1.9 | 12.4 | 14.4
CCc1cc(C(=O)OC)c(NC(=O)CCCC(=O)O)s1 | 8.4 | -4.0 | 26.2* | 8.1 | 2.4 | -2.7 | 0.0
O=C(c1cnccn1)N(Cc1ccco1)C1(C(=O)NC2CCCCC2)CCCCC1 | 28.7 | -26.2 | 31.5* | -7.5 | -10.2 | 21.8 | 14.6
Cc1cccc(CSCCNC(=O)CSCc2ccc([N+](=O)[O-])cc2)c1 | 16.7 | -13.6 | 53.1* | 0.2 | -5.9 | 35.8* | 73.1*
O=C(C(=O)N1CCC(c2ccccc2)CC1)c1cccc([N+](=O)[O-])c1 | · | · | · | · | -1.8 | · | ·
O=C(COC(=O)CNS(=O)(=O)c1ccc2ccccc2c1)Nc1ccccc1Sc1ccccc1 | 20.3 | 12.8 | 22.8* | 2.9 | -2.1 | 32.1* | 34.2*
COc1cccc(C2CC(c3ccccc3OC)n3ncnc3N2)c1 (stereo not drawn) | 11.0 | -21.6 | -12.9 | -10.3 | 1.4 | · | ·

Screens as filed in PubChem BioAssay.
